Results taken from ChEMBL document CHEMBL1126822, “7 alpha-Methyl- and 11 beta-ethoxy-substitution of [125I]-16 alpha-iodoestradiol: effect on estrogen receptor-mediated target tissue uptake” (J Med Chem, 1993).

Each compound was assayed against Estrogen receptor (Mus musculus) (UniProt O08537+P19785) (assay: Binding affinity at murine estrogen receptor by [3H]estradiol displacement.).
Type: protein assay
How it was run: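 Competitive binding in murine uterine cytoplasmic extracts, incubated 18 h at 0-4 °C with 20 nM [3H]estradiol, with or without competing steroids from 2 nM to 20 μM. RBA = 100 × ratio of competitor to unlabeled estradiol concentration giving 50% competition of specific [3H]estradiol binding. Mean of three experiments with SD.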

Sequence of Estrogen receptor (Mus musculus) (O08537 whole entry, looked up): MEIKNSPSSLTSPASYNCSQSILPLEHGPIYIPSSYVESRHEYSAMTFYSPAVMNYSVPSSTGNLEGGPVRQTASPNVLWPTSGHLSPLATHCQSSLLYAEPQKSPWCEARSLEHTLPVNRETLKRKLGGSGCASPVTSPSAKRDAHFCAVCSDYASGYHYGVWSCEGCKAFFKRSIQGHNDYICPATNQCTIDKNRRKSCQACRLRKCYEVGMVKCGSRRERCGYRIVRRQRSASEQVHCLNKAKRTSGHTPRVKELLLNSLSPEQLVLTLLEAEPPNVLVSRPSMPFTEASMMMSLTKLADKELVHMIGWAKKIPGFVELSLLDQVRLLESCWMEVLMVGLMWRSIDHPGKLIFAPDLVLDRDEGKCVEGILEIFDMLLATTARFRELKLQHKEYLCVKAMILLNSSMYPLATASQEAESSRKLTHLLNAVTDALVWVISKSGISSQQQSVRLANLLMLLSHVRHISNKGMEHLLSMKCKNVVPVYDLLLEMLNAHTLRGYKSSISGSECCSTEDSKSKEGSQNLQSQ
Sequence of Estrogen receptor (Mus musculus) (P19785 whole entry, looked up): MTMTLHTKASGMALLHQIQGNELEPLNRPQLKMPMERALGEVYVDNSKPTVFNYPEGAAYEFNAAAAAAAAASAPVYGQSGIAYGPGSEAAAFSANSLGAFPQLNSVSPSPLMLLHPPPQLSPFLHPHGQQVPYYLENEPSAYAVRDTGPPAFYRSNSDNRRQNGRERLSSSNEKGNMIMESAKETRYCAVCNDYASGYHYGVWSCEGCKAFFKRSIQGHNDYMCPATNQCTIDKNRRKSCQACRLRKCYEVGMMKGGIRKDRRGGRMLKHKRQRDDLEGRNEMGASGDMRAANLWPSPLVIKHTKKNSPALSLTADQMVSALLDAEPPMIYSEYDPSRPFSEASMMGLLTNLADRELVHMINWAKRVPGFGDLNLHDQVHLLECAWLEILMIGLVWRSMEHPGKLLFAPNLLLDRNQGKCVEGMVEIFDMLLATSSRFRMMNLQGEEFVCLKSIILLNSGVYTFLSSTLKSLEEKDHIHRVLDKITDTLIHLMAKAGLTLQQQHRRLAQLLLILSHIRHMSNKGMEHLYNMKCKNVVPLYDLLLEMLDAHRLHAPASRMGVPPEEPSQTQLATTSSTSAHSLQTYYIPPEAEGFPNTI

Question: How did the relative binding affinity (RBA) turn out when `C[C@@H]1Cc2cc(O)ccc2[C@H]2CC[C@]3(C)[C@@H](O)[C@@H](Cl)C[C@H]3[C@H]12` was run?
Answer: Its relative binding affinity (RBA) is 4.3.

Question: For `CCO[C@H]1C[C@]2(C)C(=O)[C@H](Cl)C[C@H]2[C@@H]2CCc3cc(O)ccc3[C@H]21`, which relative binding affinity (RBA) is on record?
Answer: The relative binding affinity (RBA) was 0.8.

Question: How did the relative binding affinity (RBA) turn out when `CCO[C@H]1C[C@]2(C)C(=O)[C@H](Br)C[C@H]2[C@@H]2CCc3cc(O)ccc3[C@H]21` was run?
Answer: Its relative binding affinity (RBA) is 0.8.

Question: How did the relative binding affinity (RBA) turn out when `C[C@@H]1Cc2cc(O)ccc2[C@H]2CC[C@]3(C)[C@@H](O)[C@H](Cl)C[C@H]3[C@H]12` was run?
Answer: Its relative binding affinity (RBA) is 71.5.

Question: `CCO[C@H]1C[C@]2(C)[C@H](O)[C@H](Cl)C[C@H]2[C@@H]2CCc3cc(O)ccc3[C@H]21` was tested. Which relative binding affinity (RBA) did it give?
Answer: The relative binding affinity (RBA) was 0.8.

Question: `CCO[C@H]1C[C@]2(C)[C@H](O)[C@H](Br)C[C@H]2[C@@H]2CCc3cc(O)ccc3[C@H]21` was tested. Which relative binding affinity (RBA) did it give?
Answer: Its relative binding affinity (RBA) is 1.1.

Question: How did the relative binding affinity (RBA) turn out when `CCO[C@H]1C[C@]2(C)[C@@H](O)[C@@H](Br)C[C@H]2[C@@H]2CCc3cc(O)ccc3[C@H]21` was run?
Answer: The relative binding affinity (RBA) was 0.6.

Question: For `C[C@@H]1Cc2cc(O)ccc2[C@H]2CC[C@]3(C)[C@@H](O)[C@H](Br)C[C@H]3[C@H]12`, which relative binding affinity (RBA) is on record?
Answer: Its relative binding affinity (RBA) is 79.1.

Question: `CO[C@H]1C[C@]2(C)[C@@H](O)[C@H](Br)C[C@H]2[C@@H]2CCc3cc(O)ccc3[C@H]21` was tested. Which relative binding affinity (RBA) did it give?
Answer: Its relative binding affinity (RBA) is 20.

Question: With `CCO[C@H]1C[C@]2(C)[C@@H](O)[C@H](Br)C[C@H]2[C@@H]2CCc3cc(O)ccc3[C@H]21` as the compound, how does the relative binding affinity (RBA) read?
Answer: The relative binding affinity (RBA) was 16.8.

Question: With `C[C@@H]1Cc2cc(O)ccc2[C@H]2CC[C@]3(C)[C@H](O)[C@H](Cl)C[C@H]3[C@H]12` as the compound, how does the relative binding affinity (RBA) read?
Answer: Its relative binding affinity (RBA) is 16.6.

Question: For `C[C@@H]1Cc2cc(O)ccc2[C@H]2CC[C@]3(C)C(=O)[C@@H](Br)C[C@H]3[C@H]12`, which relative binding affinity (RBA) is on record?
Answer: Its relative binding affinity (RBA) is 5.3.

Question: Which relative binding affinity (RBA) does the source give for `CCO[C@H]1C[C@]2(C)[C@@H](O)[C@H](Cl)C[C@H]2[C@@H]2CCc3cc(O)ccc3[C@H]21` here?
Answer: The relative binding affinity (RBA) was 14.9.

Question: How did the relative binding affinity (RBA) turn out when `C[C@@H]1Cc2cc(O)ccc2[C@H]2CC[C@]3(C)C(=O)[C@H](Br)C[C@H]3[C@H]12` was run?
Answer: The relative binding affinity (RBA) was 28.4.

Question: For `C[C@@H]1Cc2cc(O)ccc2[C@H]2CC[C@]3(C)[C@H](O)[C@H](Br)C[C@H]3[C@H]12`, which relative binding affinity (RBA) is on record?
Answer: Its relative binding affinity (RBA) is 13.6.

Question: Which relative binding affinity (RBA) does the source give for `C[C@@H]1Cc2cc(O)ccc2[C@H]2CC[C@]3(C)[C@@H](O)[C@@H](Br)C[C@H]3[C@H]12` here?
Answer: Its relative binding affinity (RBA) is 7.1.

Question: With `C[C@@H]1Cc2cc(O)ccc2[C@H]2CC[C@]3(C)C(=O)[C@H](Cl)C[C@H]3[C@H]12` as the compound, how does the relative binding affinity (RBA) read?
Answer: Its relative binding affinity (RBA) is 33.8.
